Data reported in ChEMBL document CHEMBL4334464, “From Phenylthiazoles to Phenylpyrazoles: Broadening the Antibacterial Spectrum toward Carbapenem-Resistant Bacteria” (J Med Chem, 2019).
In brackets after ≈: the same amount, converted by molar mass. Activity calls are given as the source filed them. No cut-off for these calls is given here.

Key:
Escherichia coli [1] = experiment: Antibacterial activity against carbapenem-resistant Escherichia coli BAA-2452 clinical isolates after 18 to 20 hrs in aerobic condition by CLSI-based broth microdilution assay; type: functional
Escherichia coli [2] = experiment: Antibacterial activity against carbapenem-resistant Escherichia coli BAA-2469 clinical isolates after 18 to 20 hrs in aerobic condition by CLSI-based broth microdilution assay; type: functional
Klebsiella pneumoniae [3] = experiment: Antibacterial activity against carbapenem-resistant Klebsiella pneumoniae ATCC BAA-1705 clinical isolates after 18 to 20 hrs in aerobic condition by CLSI-based broth microdilution assay; type: functional
Klebsiella pneumoniae [4] = experiment: Antibacterial activity against carbapenem-resistant Klebsiella pneumoniae ATCC BAA-2146 clinical isolates after 18 to 20 hrs in aerobic condition by CLSI-based broth microdilution assay; type: functional
Acinetobacter baumannii [5] = experiment: Antibacterial activity against carbapenem-resistant Acinetobacter baumannii ATCC BAA 1605 clinical isolates after 18 to 20 hrs in aerobic condition by CLSI-based broth microdilution assay; type: functional
Pseudomonas aeruginosa [6] = experiment: Antibacterial activity against carbapenem-resistant Pseudomonas aeruginosa ATCC 1744 clinical isolates after 18 to 20 hrs in aerobic condition by CLSI-based broth microdilution assay; type: functional
Staphylococcus aureus = experiment: Antibacterial activity against methicillin-resistant Staphylococcus aureus NRS384-USA300 clinical isolates after 18 to 20 hrs in aerobic condition by CLSI protocol based broth microdilution assay; type: functional
Escherichia coli [7] = experiment: Antimicrobial activity against Escherichia coli JW55031 harboring deltatolC mutant after 18 to 20 hrs in aerobic condition by CLSI protocol based broth microdilution assay; type: functional
Salmonella enteritidis [8] = experiment: Antibacterial activity against Salmonella enteritidis ATCC 14028 infected in mouse J774 cells assessed as reduction in intracellular bacterial cells at 2 times MIC incubated for 24 hrs followed by re-plating on TSA plate and measured after 18 to 22 hrs relative to control; type: functional; conditions: Salmonella enterica subsp. enterica serovar Enteritidis
Procedure, shortened: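 J774 murine macrophages infected with Salmonella enteritidis ATCC 14028, then treated at 2×MIC for 24 h, in triplicate. Read-out is the percent reduction in intracellular colony forming units versus the untreated control.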

Acinetobacter baumannii [9] = experiment: Antibacterial activity against Acinetobacter baumannii ATCC 19606 clinical isolates after 18 to 20 hrs in aerobic condition by CLSI-based broth microdilution assay; type: functional; conditions: ATCC 19606 = CIP 70.34 = JCM 6841
Escherichia coli [10] = experiment: Antibacterial activity against Escherichia coli BW25113 clinical isolates after 18 to 20 hrs in aerobic condition by CLSI-based broth microdilution assay; type: functional
Klebsiella pneumoniae [11] = experiment: Antibacterial activity against Klebsiella pneumoniae BAA-1706 clinical isolates after 18 to 20 hrs in aerobic condition by CLSI-based broth microdilution assay; type: functional
Pseudomonas aeruginosa [12] = experiment: Antibacterial activity against Pseudomonas aeruginosa ATCC 15442 clinical isolates after 18 to 20 hrs in aerobic condition by CLSI-based broth microdilution assay; type: functional
[13] = Apparent permeability across basolateral to apical side in human Caco2 cells after 2 hrs by LC/MS/MS analysis; type: ADME, cell-based; conditions: Caco-2
[14] = Efflux ratio of apparent permeability across basolateral to apical side over apical to basolateral side in human Caco2 cells after 2 hrs by LC/MS/MS analysis; type: ADME, cell-based; conditions: Caco-2
Acinetobacter baumannii [15] = experiment: Antibacterial activity against Acinetobacter baumannii ATCC BAA 1141 clinical isolates after 18 to 20 hrs in aerobic condition by CLSI-based broth microdilution assay; type: functional
Acinetobacter baumannii [16] = experiment: Antibacterial activity against Acinetobacter baumannii NR 17786 clinical isolates after 18 to 20 hrs in aerobic condition by CLSI-based broth microdilution assay; type: functional
Acinetobacter baumannii [17] = experiment: Antibacterial activity against Acinetobacter baumannii NR 17785 clinical isolates after 18 to 20 hrs in aerobic condition by CLSI-based broth microdilution assay; type: functional
Escherichia coli [18] = experiment: Antibacterial activity against Escherichia coli ATCC 25922 clinical isolates after 18 to 20 hrs in aerobic condition by CLSI-based broth microdilution assay; type: functional
Escherichia coli [19] = experiment: Antibacterial activity against Escherichia coli ATCC 35150 clinical isolates after 18 to 20 hrs in aerobic condition by CLSI-based broth microdilution assay; type: functional
[20] = test system: Enterobacter cloacae subsp. cloacae; experiment: Antibacterial activity against Enterobacter cloacae subsp. cloacae ATCC BAA-1143 clinical isolates after 18 to 20 hrs in aerobic condition by CLSI-based broth microdilution assay; type: functional
Klebsiella pneumoniae [21] = experiment: Antibacterial activity against Klebsiella pneumoniae BAA-1144 clinical isolates after 18 to 20 hrs in aerobic condition by CLSI-based broth microdilution assay; type: functional
Salmonella enterica = experiment: Antibacterial activity against Salmonella enterica NR-170 clinical isolates after 18 to 20 hrs in aerobic condition by CLSI-based broth microdilution assay; type: functional
Salmonella enteritidis [22] = experiment: Antibacterial activity against Salmonella enteritidis ATCC 13076 clinical isolates after 18 to 20 hrs in aerobic condition by CLSI-based broth microdilution assay; type: functional; conditions: Salmonella enterica subsp. enterica serovar Enteritidis
Salmonella enteritidis [23] = experiment: Antibacterial activity against Salmonella enteritidis ATCC 14028 clinical isolates after 18 to 20 hrs in aerobic condition by CLSI-based broth microdilution assay; type: functional; conditions: Salmonella enterica subsp. enterica serovar Enteritidis
Salmonella typhimurium = experiment: Antibacterial activity against Salmonella typhimurium ATCC 700720 after 18 to 20 hrs in aerobic condition by CLSI-based broth microdilution assay; type: functional; conditions: Salmonella enterica subsp. enterica serovar Typhimurium
Shigella flexneri = experiment: Antibacterial activity against Shigella flexneri ATCC 9199 clinical isolates after 18 to 20 hrs in aerobic condition by CLSI-based broth microdilution assay; type: functional

Compound: CN(C)c1cc(NC(=O)CNC(C)(C)C)c(O)c2c1C[C@H]1C[C@H]3[C@H](N(C)C)C(O)=C(C(N)=O)C(=O)[C@@]3(O)C(O)=C1C2=O [TIGECYCLINE]
- MIC (Escherichia coli [1]): 0.25 µg/mL (≈ 0.427 µM)
- MIC (Escherichia coli [2]): 0.5 µg/mL (≈ 0.854 µM)
- MIC (Klebsiella pneumoniae [3]): 1 µg/mL (≈ 1.71 µM)
- MIC (Klebsiella pneumoniae [4]): 4 µg/mL (≈ 6.83 µM)
- MIC (Acinetobacter baumannii [5]): 1 µg/mL (≈ 1.71 µM)
- MIC (Pseudomonas aeruginosa [6]): 8 µg/mL (≈ 13.7 µM)

Compound: C/C(=N\NC(=N)N)c1cnn(-c2ccc(C#CC3CC3)cc2)c1C
- MIC (Staphylococcus aureus): 8 µg/mL (≈ 25 µM)
- MIC (Escherichia coli [7]): 8 µg/mL (≈ 25 µM)

Compound: CCN(CC)CC#Cc1ccc(-n2ncc(/C(C)=N/NC3=NCCN3)c2C)cc1
- MIC (Staphylococcus aureus): > 128 µg/mL
- MIC (Escherichia coli [7]): > 128 µg/mL

Compound: CCCC#Cc1ccc(-n2ncc(/C(C)=N/NC3=NCCN3)c2C)cc1
- MIC (Staphylococcus aureus): 8 µg/mL (≈ 23 µM)
- MIC (Escherichia coli [7]): 16 µg/mL (≈ 45.9 µM)

Compound: NC[C@H]1O[C@H](O[C@H]2[C@H](O)[C@@H](O[C@H]3O[C@H](CO)[C@@H](O)[C@H](N)[C@H]3O)[C@H](N)C[C@@H]2N)[C@H](O)[C@@H](O)[C@@H]1O
- Activity (Salmonella enteritidis [8]): inactive

Compound: C/C(=N\NC1=NCCN1)c1cnn(-c2ccc(C#CC(C)(C)O)cc2)c1C
- MIC (Staphylococcus aureus): 32 µg/mL (≈ 87.8 µM)
- MIC (Escherichia coli [7]): 16 µg/mL (≈ 43.9 µM)

Compound: C/C(=N\NC(=N)N)c1sc(-c2ccc(C#CC3CCCC3)cc2)nc1C
- Activity (Escherichia coli [7]): inactive
- Activity (Acinetobacter baumannii [9]): inactive
- Activity (Escherichia coli [10]): inactive
- Activity (Klebsiella pneumoniae [11]): inactive
- Activity (Pseudomonas aeruginosa [12]): inactive

Compound: C/C(=N\NC(=N)N)c1cnn(-c2ccc(C#CC(C)(C)O)cc2)c1C
- MIC (Staphylococcus aureus): 128 µg/mL (≈ 378 µM)
- MIC (Escherichia coli [7]): 128 µg/mL (≈ 378 µM)

Compound: C[C@@H](O)[C@H]1C(=O)N2C(C(=O)O)=C(S[C@@H]3CN[C@H](C(=O)N(C)C)C3)[C@H](C)[C@H]12 [MEROPENEM]
- MIC (Escherichia coli [1]): 32 µg/mL (≈ 83.4 µM)
- MIC (Escherichia coli [2]): 32 µg/mL (≈ 83.4 µM)
- MIC (Klebsiella pneumoniae [3]): 32 µg/mL (≈ 83.4 µM)
- MIC (Klebsiella pneumoniae [4]): 64 µg/mL (≈ 167 µM)
- MIC (Acinetobacter baumannii [5]): 32 µg/mL (≈ 83.4 µM)
- MIC (Pseudomonas aeruginosa [6]): 16 µg/mL (≈ 41.7 µM)

Compound: CCCCCCC#Cc1ccc(-n2ncc(/C(C)=N/NC(=N)N)c2C)cc1
- MIC (Staphylococcus aureus): 2 µg/mL (≈ 5.49 µM)
- MIC (Escherichia coli [7]): 8 µg/mL (≈ 21.9 µM)

Compound: C/C(=N\NC1=NCCN1)c1cnn(-c2ccc(C#CC3(O)CCCCC3)cc2)c1C
- MIC (Staphylococcus aureus): 64 µg/mL (≈ 158 µM)
- MIC (Escherichia coli [7]): 32 µg/mL (≈ 79.1 µM)

Compound: C/C(=N\NC1=NCCN1)c1cnn(-c2ccc(C#CC3CCCCC3)cc2)c1C
- MIC (Staphylococcus aureus): 4 µg/mL (≈ 10.3 µM)
- MIC (Escherichia coli [7]): 4 µg/mL (≈ 10.3 µM)

Compound: CC(=O)C(=CN(C)C)C(C)=O
- Papp B→A at 2 h [13]: 1.2 ×10⁻⁶ cm/s
- efflux ratio at 2 h [14]: > 2

Compound: GENTAMICIN
- MIC (Acinetobacter baumannii [9]): 16 µg/mL
- MIC (Acinetobacter baumannii [15]): 4 µg/mL
- MIC (Acinetobacter baumannii [16]): 64 µg/mL
- MIC (Acinetobacter baumannii [17]): > 64 µg/mL
- MIC (Escherichia coli [18]): 1 µg/mL
- MIC (Escherichia coli [19]): 1 µg/mL
- MIC [20]: 1 µg/mL
- MIC (Klebsiella pneumoniae [11]): 8 µg/mL
- MIC (Klebsiella pneumoniae [21]): 16 µg/mL
- MIC (Salmonella enterica): 1 µg/mL
- MIC (Salmonella enteritidis [22]): 1 µg/mL
- MIC (Salmonella enteritidis [23]): 1 µg/mL
- MIC (Salmonella typhimurium): 1 µg/mL
- MIC (Shigella flexneri): 1 µg/mL
- MIC (Pseudomonas aeruginosa [12]): 2 µg/mL
